Data set [1] deals with Rattus norvegicus. As to the kind of experiment: AUC in intragastrically dosed rat assessed as resveratrol level at 0.09 mmol/kg after 10 mins. The settings on record: in vivo, po. Format: ADME, organism-based, Plasma. The arrangement: time < 0.166667 hr, dose 0.09 mmol/kg, route intragastric. The method, boiled down:
(§1)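 Rats received intragastric doses, with the same animals given both resveratrol and the derivative to limit individual variability. Blood was sampled over time. Circulating resveratrol and its sulfate and glucuronide conjugates were identified by HPLC–UV at 320 nm and LC–MS against synthesized phase II metabolite standards, confirmed by enzymatic treatment. Cmax and AUC were taken from concentration–time curves.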

Data set [2] in a line: Solubility in water at room temperature. Format: physicochemical.
Data set [3] is described as follows: Chemical stability in 1N HCl solution assessed as compound remaining at 37degC. To be noted: buffer. Format: physicochemical. The essentials:
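The compound was incubated in 1 N HCl at 37 °C for 6 h and analysed by LC–MS. The amount remaining is expressed as % of the initial molar amount.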

Data set [4] relates to Rattus norvegicus. Put plainly: AUC in intragastrically dosed rat assessed as total metabolite level at 0.09 mmol/kg after 10 mins. The settings on record: in vivo, po. The format is ADME, organism-based, Plasma. Also noted: dose 0.09 mmol/kg, time < 0.166667 hr, route intragastric. The method, boiled down: as §1
The subject of data set [5] is Rattus norvegicus. As to the kind of experiment: AUC in intragastrically dosed rat assessed as resveratrol disulfate level at 0.09 mmol/kg after 10 mins. The format is ADME, organism-based, Plasma. Also noted: time < 0.166667 hr, dose 0.09 mmol/kg, route intragastric. To be noted: in vivo, po. The method, boiled down:
as §1

Data set [6] relates to Rattus norvegicus. As to the kind of experiment: AUC in intragastrically dosed rat assessed as resveratrol glucuronide level at 0.09 mmol/kg after 10 mins. Format: ADME, organism-based, Plasma. The arrangement: time < 0.166667 hr, dose 0.09 mmol/kg, route intragastric. The settings on record: in vivo, po. The method, boiled down: as §1
The test system of data set [7] is Rattus norvegicus. As to the kind of experiment: AUC in intragastrically dosed rat assessed as resveratrol sulfate level at 0.09 mmol/kg after 10 mins. The settings on record: in vivo, po. Also noted: dose 0.09 mmol/kg, time < 0.166667 hr, route intragastric. Format: ADME, organism-based, Plasma. The essentials: as §1
Data set [8] is described as follows: Cmax in intragastrically dosed rat at 0.09 mmol/kg after 10 mins. The format is ADME, organism-based. The arrangement: dose 0.09 mmol/kg, route intragastric. The settings on record: in vivo, po. The method, boiled down:
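Rats dosed intragastrically, with the same animals receiving both resveratrol and the glucosylsuccinyl derivative. Blood was sampled over time. Circulating species were identified by HPLC-UV at 320 nm and LC–MS against synthesized phase II metabolite standards (sulfates, glucuronides), with confirmation by enzymatic treatment. Cmax was read from concentration–time curves.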

Data set [9] in a line: Solubility in pH 9 buffer. Format: physicochemical.

Values after ≈ are worked out from the molar mass of the structure shown.

As to `O=C(CCC(=O)O[C@@H]1[C@@H](O)[C@@H](O)O[C@H](CO)[C@H]1O)Oc1ccc(/C=C/c2cc(OC(=O)CCC(=O)O[C@@H]3[C@@H](O)[C@@H](O)O[C@H](CO)[C@H]3O)cc(OC(=O)CCC(=O)O[C@@H]3[C@@H](O)[C@@H](O)O[C@H](CO)[C@H]3O)c2)cc1`, the AUC worked out at 0.2 µM·h in the data set on Rattus norvegicus [1]; 51.8 µM·h with Rattus norvegicus [4]; 27 µM·h in the data set on Rattus norvegicus [5]; 21.2 µM·h with Rattus norvegicus [6]; 3.5 µM·h in the data set on Rattus norvegicus [7]. Besides, the solubility (in general, the dissolved amount per volume that the medium holds) in [2] was found to be 90 mg/mL (≈ 88.7 mM). For the same compound, the Stability in [3] is on record as 80%.

With `Oc1ccc(/C=C/c2cc(O)cc(O)c2)cc1` [RESVERATROL], in [8], the Cmax – broadly, the maximum level reached in the sampled fluid or tissue – was determined as 1200 nM. For the same compound, the AUC stood at 1.1 µM·h in the data set with Rattus norvegicus [1]; 53.4 µM·h in the data set with Rattus norvegicus [4]; 14.4 µM·h in the data set with Rattus norvegicus [5]; 35.5 µM·h with Rattus norvegicus [6]; 2.4 µM·h in the data set on Rattus norvegicus [7].

For the compound `C[C@@H]1O[C@@H](OC[C@H]2O[C@@H](Oc3c(-c4ccc(O)c(O)c4)oc4cc(O)cc(O)c4c3=O)[C@H](O)[C@@H](O)[C@@H]2O)[C@H](O)[C@H](O)[C@H]1O` [RUTIN], in data set [9], the concentration in solution (solubility) was 2.3 mg/mL (≈ 3.77 mM).

Values taken from ChEMBL document CHEMBL1154379, “Soluble polyphenols: synthesis and bioavailability of 3,4',5-tri(alpha-D-glucose-3-O-succinyl) resveratrol” (Bioorg Med Chem Lett, 2009).
